Source: paper PMC8635173 (Chemical Science, 2021)
Like-named read-outs stand apart in the source and are kept apart here.

What was measured:
Aqueous solubility = format: physicochemical
NCI-H460 cells [1] = assay: Annexin V-FITC/PI double staining, flow cytometry; format: cell-based, human; conditions: 20 µM, 72 h
[2] = test system: DNA duplex bearing cytosine–cytosine (CC) mismatched base pairs; assay: DNA binding affinity by ITC
calf thymus DNA (ctDNA) = assay: UV-vis absorption titration with DNA; format: binding; conditions: complex 30 µM, Tris-HCl pH 7.4
[3] = test system: MDA-MB-231 triple-negative breast cancer carcinoma; assay: Anti-proliferative NBB assay; format: cell-based, human; conditions: read-out: IC50 MDA-MB-231; 72 h
[4] = test system: different cancer cell lines; assay: Anti-proliferative NBB assay, summary over several cancer cell lines; format: cell-based, human; conditions: for IC50: read-out: IC50 toward different cell lines, NCI-H460 lung, PLC liver and HCT116 colorectal carcinomas
NCI-H460 cells [5] = assay: Mitochondrial depolarization assay; format: cell-based, human; conditions: 10 µM, 24 h, relative to vehicle
[6] = test system: NCI-H460 non-small cell lung carcinoma; assay: Anti-proliferative NBB assay; format: cell-based, human; conditions: read-out: IC50 NCI-H460; 72 h
NCI-H460 cells [7] = assay: Intracellular oxidant level; format: cell-based, human; conditions: 10 µM, 24 h
[8] = test system: NCI-H460 lung cancer xenografts; assay: In vivo anti-tumor study; design: species or system nude mouse; conditions: 1a 25 mg kg^−1 i.v., 14 days
Summary of the method: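 Nude mice bearing NCI-H460 xenografts were randomised into groups (n = 6). Groups received test compound (25 mg kg⁻¹) or PBS vehicle i.v. for 14 days; cisplatin (1.5 mg kg⁻¹ i.v.) on a similar regimen served as positive control. Tumour volume was tracked. Dissected tumours were weighed and examined by H&E and Ki-67 immunohistochemistry. Data are given as mean ± standard error.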

A2780 ovarian carcinoma = assay: Anti-proliferative NBB assay; format: cell-based, human; conditions: read-out: IC50 A2780; 72 h
[9] = test system: telomeric G-quadruplex (HTelo) DNA; assay: UV-vis absorption titration with DNA; format: binding; conditions: at λmax of 345 nm
NCI-H460 cells [10] = assay: Subcellular distribution of platinum content by ICP-MS; format: cell-based, human; conditions: 24 h treatment
ctDNA = assay: DNA binding affinity by isothermal titration calorimetry; design: species or system calf
NCI-H460 cells [11] = assay: Cellular uptake of platinum by ICP-MS; format: cell-based, human; conditions: for decrease in Pt levels in cells: 2 h treatment
[12] = Lipophilicity measurement; format: physicochemical; conditions: n-octanol / 0.9 % aqueous NaCl, 298 K
[13] = test system: CCD-19Lu normal lung fibroblast; assay: Anti-proliferative NBB assay; format: cell-based, human; conditions: read-out: IC50 CCD-19Lu; 72 h
[14] = test system: NCI-H460 cancer cells and CCD-19Lu normal fibroblast cells; assay: Comparative cellular uptake, cancer versus normal cells, ICP-MS; format: cell-based, human
NCI-H460 cells [15] = assay: Cell cycle analysis by flow cytometry; format: cell-based, human; conditions: 10 µM
[16] = In vivo systemic toxicity; design: species or system nude mouse
Summary of the method: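 Tumour-bearing nude mice (n = 6) received test compound (25 mg kg⁻¹ i.v.) or PBS vehicle for 14 days. Body weight was tracked throughout. At day 14, major organs were harvested for H&E histology, and blood was analysed for ALT and creatinine.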

NCI-H460 cells [17] = assay: γ-H2AX immunofluorescence staining; format: cell-based, human; conditions: 10 µM, 24 h post-treatment
[18] = Particle size by nanoparticle tracking analysis; format: physicochemical
[19] = biological target: guanine–cytosine (GC)-rich DNA; assay: DNA binding affinity by ITC; conditions: read-out: KD (GC-rich DNA), one-site binding model, pH 7.4
LC3 (LC3-II) = assay: Immunoblotting of autophagy marker LC3; format: cell-based, human; conditions: Western blotting; 1a 0-30 µM 6 h or 10 µM 6-24 h; cisplatin 0-20 µM 6 h
[20] = test system: PLC primary liver carcinoma; assay: Anti-proliferative NBB assay; format: cell-based, human; conditions: read-out: IC50 PLC; 72 h
[21] = test system: HCT116 colorectal carcinoma; assay: Anti-proliferative NBB assay; format: cell-based, human; conditions: read-out: IC50 HCT116; 72 h
NCI-H460 cells [22] = assay: Lysosomal integrity; format: cell-based, human; conditions: 10 µM, 24 h
Summary of the method: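 NCI-H460 cells were exposed to test compound (10 μM) for 24 h and then stained. Stains were acridine orange (10 μM), LysoTracker Deep Red with MitoTracker Green (50 nM), and pepstatin A–BODIPY FL conjugate (1 μM) co-stained with LysoTracker Deep Red. Imaging was by confocal microscopy, checking vesicular staining loss and cytosolic probe leakage against vehicle.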

[23] = test system: NCI-H460 cells stably expressing mRFP-GFP-LC3; assay: Live cell imaging of mRFP-GFP-tagged LC3; format: cell-based, human; conditions: 10 µM, 24 h
[24] = test system: β-glucosidase (from almonds); assay: Enzymatic cleavage of the glycosidic linkage, UPLC/MS; format: in vitro ADME
Summary of the method: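 Test compound incubated with almond β-glucosidase (0.5 U mL⁻¹) in PBS pH 5.8 at 37 °C for up to 24 h. Enzyme-free controls were run in PBS pH 5.8 and pH 7.4. Release of the deglycosylated aglycone was followed over time by UPLC/MS peak tracking (retention time and m/z).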

## [Pt(tpy)(C?CArOGlu)](CF3SO3) [Complex 1a]
Aqueous solubility
  solubility (water): 8600 µg/mL
NCI-H460 cells [1]
  necrotic cell death (annexin V-negative and PI-positive): 91%
[2]; 1a versus 2
  fold higher binding affinity than 2 (CC mismatched DNA): 4.3 fold
[2]; read-out: KD (CC mismatched DNA), ITC, one-site binding model, pH 7.4
  Kd: 19.6 µM
Calf thymus DNA (ctDNA)
  bathochromic (red) shift of lowest-energy absorption band upon addition of ctDNA: 42 nm
Calf thymus DNA (ctDNA); lowest-energy absorption band
  hypochromism upon addition of ctDNA: 16.8%
[3]
  IC50: 23.8 ± 5.8 µM
[4]; most of the cancer cell lines, 72 h
  fold higher anti-proliferative activity than 1b: 1.4- to 2.4 fold
[4]; 24 h post-treatment
  IC50: > 100 µM
[4]; after 48 h
  IC50: 54.6 to 74.5 µM
NCI-H460 cells [5]
  decrease in red fluorescence of JC-1 (mitochondrial depolarization): ca. 21%
[6]
  IC50: 7.1 ± 0.3 µM
NCI-H460 cells [7]
  increment in DCF fluorescence intensity versus vehicle control: ~1.2 fold
[8]
  immunohistochemical staining for Ki-67 in tumor specimens: significant reduction
A2780 ovarian carcinoma
  IC50: 8.7 ± 0.2 µM
[9]
  hypochromism upon addition of HTelo DNA: 19.6%
NCI-H460 cells [10]
  Pt content in cytosolic fraction: 55%
  Pt content in mitochondrial fraction: 37%
  Pt content in nuclear fraction: 9%
ctDNA; 1a versus 2
  fold lower KD than 2 (ctDNA): 27.5 fold
ctDNA; read-out: KD (ctDNA), ITC, one-site binding model, pH 7.4
  Kd: 0.48 µM
NCI-H460 cells [11]; 10 µM, after 24 h
  fold higher intracellular Pt level than 1b: ca. 3.2 fold
  fold higher intracellular Pt level than 1c: ~8 fold
  fold higher intracellular Pt level than 1d: ~1.6 fold
NCI-H460 cells [11]; hypertonic sucrose (450 mM)
  decrease in Pt levels in cells: 27.4%
NCI-H460 cells [11]; incubation at 4 °C
  decrease in Pt levels in cells: 77.1%
NCI-H460 cells [11]; low temperature (4 °C) or inhibition of endocytosis
  reduction in the cellular Pt level (upper figure): up to 80%
NCI-H460 cells [11]; nocodazole (50 µM)
  decrease in Pt levels in cells: 41.9%
[12]
  lipophilicity (log P): −0.88
[13]
  IC50: > 100 µM
[14]
  fold higher Pt accumulation in NCI-H460 than in CCD-19Lu cells: 1.9 fold
NCI-H460 cells [15]; 24 h, versus vehicle
  increase in G0/G1 populations: 9.3%
NCI-H460 cells [15]; 48 h compared with 24 h
  change in cell populations on prolonging treatment to 48 h: no significant increase in cell populations
[16]; 25 mg kg^−1 i.v., after 14 days, H&E
  histopathology of major organs (heart, liver, spleen, lungs and kidneys): No obvious histopathological lesion
[16]; 25 mg kg^−1 i.v., day 14
  plasma level of alanine aminotransferase (ALT): comparable to those in the vehicle control
  plasma level of creatinine (CREA): comparable to those in the vehicle control
[16]; throughout the 14-day treatment period
  death or weight loss of mice: None of the mice died or displayed any sign of weight loss
NCI-H460 cells [17]
  γ-H2AX foci in nuclei: some significant fluorescent γ-H2AX foci
[18]; RPMI 1640 cell culture medium containing 10% fetal bovine serum
  average hydrodynamic diameter: 87.3 ± 4.6 nm
[18]; aqueous solution containing 1% DMSO, 100 µM
  average hydrodynamic diameter: 139.6 ± 2.5 nm
[19]
  Kd: 74.1 µM
LC3 (LC3-II)
  level of LC3-II: increased levels
[20]
  IC50: 17.2 ± 1.2 µM
[21]
  IC50: 7.5 ± 0.6 µM
NCI-H460 cells [22]
  lysosomal integrity: disruption of lysosomes
[23]
  Pearson's colocalization coefficient of green and red LC3 puncta: 0.64
[24]; buffer control without β-glu, PBS pH 5.8, 24 h
  conversion of 1a into 1d: ca. 2%
[24]; β-glu 0.5 U mL^−1, PBS pH 5.8, 37 °C, 24 h
  conversion of 1a into 1d: more than 70%

## N.N.[Cl][Pt][Cl] [Cisplatin, reference compound]
NCI-H460 cells [1]
  late apoptosis (annexin V-positive and PI-positive): 87.2%
[3]
  IC50: 19.7 ± 1.6 µM
NCI-H460 cells [5]
  decrease in red fluorescence of JC-1 (mitochondrial depolarization): 8.3%
[6]
  IC50: 6.9 ± 0.5 µM
A2780 ovarian carcinoma
  IC50: 8.9 ± 0.7 µM
[13]
  IC50: 30.8 ± 4.9 µM
NCI-H460 cells [15]; 24 h, versus vehicle
  increase in G2/M populations: 53.7%
NCI-H460 cells [17]
  γ-H2AX foci in nuclei: even more markedly increased
LC3 (LC3-II)
  level of LC3-II: dose-dependent increase
[20]
  IC50: 9.1 ± 1.2 µM
[21]
  IC50: 5.1 ± 0.4 µM
NCI-H460 cells [22]
  lysosomal integrity: negligible damage to the cellular lysosomes
